According to paper PMC3107912 (Bioorganic & medicinal chemistry letters, 2011):
Values belong to the compound of their own block, whether it stands above or below them.

Columns and labels:
Type in all cases: cell-based
S1P4 receptor = biological target: T1, S1P4 receptor (Homo sapiens, UniProt O95977); assay: S1P4 functional antagonist assay; settings: for fold less potent than the hit (1) at S1P4: versus hit compound 1
T1 sequence (O95977 1-384): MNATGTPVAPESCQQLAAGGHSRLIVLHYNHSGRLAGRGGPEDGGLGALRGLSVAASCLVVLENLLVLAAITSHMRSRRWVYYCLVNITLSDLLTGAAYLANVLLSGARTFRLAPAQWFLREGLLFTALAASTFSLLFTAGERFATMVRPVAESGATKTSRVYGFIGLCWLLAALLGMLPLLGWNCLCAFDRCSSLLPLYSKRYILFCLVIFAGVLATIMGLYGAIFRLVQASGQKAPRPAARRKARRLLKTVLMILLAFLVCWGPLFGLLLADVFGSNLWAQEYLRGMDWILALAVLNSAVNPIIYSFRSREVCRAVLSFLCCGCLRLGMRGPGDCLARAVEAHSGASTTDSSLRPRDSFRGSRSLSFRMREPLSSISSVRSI
Summary of the method: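 U2OS cells co-express a beta-arrestin/TEV protease fusion protein and a beta-lactamase reporter gene under the control of a UAS response element. Beta-lactamase expression is read as FRET from a cleavable, fluorogenic, cell-permeable beta-lactamase substrate. The test compound's antagonism of the S1P4 receptor is reported as an IC50.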

S1P3 = S1P3 (Homo sapiens, UniProt Q99500); assay: S1P selectivity counter screen, functional assay at S1P3
S1P2 = S1P2 (Homo sapiens, UniProt O95136); assay: S1P selectivity counter screen, functional assay at S1P2
S1P1 = S1P1 (Homo sapiens, UniProt P21453); assay: S1P selectivity counter screen, functional assay at S1P1
Chain of S1P1 (P21453 whole entry, species assumed): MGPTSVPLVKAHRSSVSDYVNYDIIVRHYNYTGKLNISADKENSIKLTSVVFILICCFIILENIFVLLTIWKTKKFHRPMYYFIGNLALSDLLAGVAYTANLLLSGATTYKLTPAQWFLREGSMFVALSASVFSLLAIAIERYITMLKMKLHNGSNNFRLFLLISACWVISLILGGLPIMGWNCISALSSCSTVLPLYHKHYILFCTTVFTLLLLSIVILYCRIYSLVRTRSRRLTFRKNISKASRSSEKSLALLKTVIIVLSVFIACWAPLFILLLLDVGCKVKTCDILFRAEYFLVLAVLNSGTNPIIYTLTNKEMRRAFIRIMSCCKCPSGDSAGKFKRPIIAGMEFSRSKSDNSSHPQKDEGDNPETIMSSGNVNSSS

Chain of S1P3 (Q99500 whole entry, species assumed): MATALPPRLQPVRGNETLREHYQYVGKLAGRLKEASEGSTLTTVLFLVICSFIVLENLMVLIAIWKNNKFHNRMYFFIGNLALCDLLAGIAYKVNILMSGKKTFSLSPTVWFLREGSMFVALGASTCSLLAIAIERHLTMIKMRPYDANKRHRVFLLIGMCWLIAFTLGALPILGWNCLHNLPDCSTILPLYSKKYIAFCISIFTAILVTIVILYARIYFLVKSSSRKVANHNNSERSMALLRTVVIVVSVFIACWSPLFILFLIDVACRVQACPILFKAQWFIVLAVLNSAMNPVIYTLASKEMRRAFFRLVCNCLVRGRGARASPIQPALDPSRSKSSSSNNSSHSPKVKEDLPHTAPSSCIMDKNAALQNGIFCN
Chain of S1P2 (O95136 whole entry, species assumed): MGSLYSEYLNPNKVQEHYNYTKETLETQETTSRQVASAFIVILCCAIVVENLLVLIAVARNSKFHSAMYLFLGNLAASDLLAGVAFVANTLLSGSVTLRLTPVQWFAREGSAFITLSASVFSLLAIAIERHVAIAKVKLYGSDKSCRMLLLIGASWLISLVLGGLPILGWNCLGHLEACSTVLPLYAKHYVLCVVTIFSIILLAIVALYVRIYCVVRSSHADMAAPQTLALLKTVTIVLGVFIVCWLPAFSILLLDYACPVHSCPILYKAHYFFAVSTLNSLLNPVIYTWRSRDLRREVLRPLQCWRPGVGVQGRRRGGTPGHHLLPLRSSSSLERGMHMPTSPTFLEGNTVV

fold less potent than mono-chlorinated 9c at S1P4 (S1P4 receptor; versus 9c): 7 fold
fold less potent than the hit (1) at S1P4 (S1P4 receptor): 25 fold
Structure (SMILES): Cc1cccc(C)c1NC(=O)c1ccc(-c2ccc(Cl)cc2Cl)o1 [9a]

fold less potent than the hit (1) at S1P4 (S1P4 receptor): 6 fold
Structure (SMILES): Cc1cccc(C)c1NC(=O)c1ccc(-c2cccc(Cl)c2)o1 [9b]

fold less potent than the hit (1) at S1P4 (S1P4 receptor): 3 fold
Structure (SMILES): Cc1cccc(C)c1N(C)C(=O)c1ccc(-c2ccccc2Cl)o1 [9c]

S1P4 activity in words (S1P4 receptor): inactive
Structure (SMILES): Cc1cccc(C)c1NC(=O)c1ccc(-c2c(C)cccc2C)o1 [9j]

fold more potent than 9k at S1P4 (S1P4 receptor; versus 9k): 1.5 fold
Structure (SMILES): Cc1cscc1-c1ccc(C(=O)Nc2c(C)cccc2C)o1 [9l]

Continued, compound first:

Structure (SMILES): O=C(c1ccc(-c2cc(Cl)ccc2Cl)o1)N1CCc2ccccc21 [4j]
S1P4 activity in words (S1P4 receptor): suppressed completely the activity

Structure (SMILES): Cc1cc(C)c(N(C)C(=O)c2ccc(-c3cc(Cl)ccc3Cl)o2)c(C)c1 [4r]
fold less potent than the homolog 4q at S1P4 (S1P4 receptor; versus 4q): approximately 128 fold

Structure (SMILES): Cc1cc(CO)cc(C)c1NC(=O)c1ccc(-c2cc(Cl)ccc2Cl)o1 [4t]
IC50 (S1P4 receptor): 0.036 µM

Structure (SMILES): Cc1cccc(C)c1NC(=O)c1ccc(-c2cc(Cl)ccc2Cl)o1 [compound 1, 5-(2,5-dichlorophenyl)-N-(2,6-dimethylphenyl)furan-2-carboxamide]
IC50 (S1P3): > 25 µM
IC50 (S1P2): > 25 µM
IC50 (S1P1): > 25 µM
